Test results: ChEMBL document CHEMBL4049410, “Novel benzimidazolyl tetrahydroprotoberberines: Design, synthesis, antimicrobial evaluation and multi-targeting exploration” (2017)
Values after ≈ are worked out from the molar mass of the structure shown.

Assays:
Staphylococcus aureus [1] = assay: Antibacterial activity against methicillin-resistant Staphylococcus aureus N315 after 24 hrs by two-fold serial dilution assay; assay type: functional
Bacillus subtilis = assay: Antibacterial activity against Bacillus subtilis after 24 hrs by two-fold serial dilution assay; assay type: functional
Method in brief: (§1)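 Twofold serial broth dilution following NCCLS guidance, with Chloromycin, Norfloxacin and Fluconazole as positive controls. MIC in μM is the lowest concentration giving complete inhibition of visible bacterial or fungal growth.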

Micrococcus luteus = assay: Antibacterial activity against Micrococcus luteus ATCC 4698 after 24 hrs by two-fold serial dilution assay; assay type: functional, NCTC 2665; method in brief: as §1
Staphylococcus aureus [2] = assay: Antibacterial activity against Staphylococcus aureus ATCC 25923 after 24 hrs by two-fold serial dilution assay; assay type: functional; method in brief: as §1
Escherichia coli [3] = assay: Antibacterial activity against Escherichia coli JM109 after 24 hrs by two-fold serial dilution assay; assay type: functional; method in brief: as §1
Escherichia coli [4] = assay: Antibacterial activity against Escherichia coli DH52 after 24 hrs by two-fold serial dilution assay; assay type: functional; method in brief: as §1
Shigella dysenteriae = assay: Antibacterial activity against Shigella dysenteriae after 24 hrs by two-fold serial dilution assay; assay type: functional
Pseudomonas aeruginosa = assay: Antibacterial activity against Pseudomonas aeruginosa after 24 hrs by two-fold serial dilution assay; assay type: functional; method in brief: as §1
Salmonella typhi = assay: Antibacterial activity against Bacillus typhi after 24 hrs by two-fold serial dilution assay; assay type: functional, Salmonella enterica subsp. enterica serovar Typhi
Proteus vulgaris = assay: Antibacterial activity against Bacillus proteus ATCC 13315 after 24 hrs by two-fold serial dilution assay; assay type: functional; method in brief: as §1
Pichia norvegensis = assay: Antifungal activity against Candida mycoderma after 24 hrs by two-fold serial dilution assay; assay type: functional; method in brief: as §1
Cyberlindnera jadinii = assay: Antifungal activity against Candida utilis after 24 hrs by two-fold serial dilution assay; assay type: functional; method in brief: as §1
Saccharomyces cerevisiae = assay: Antifungal activity against Saccharomyces cerevisiae after 24 hrs by two-fold serial dilution assay; assay type: functional; method in brief: as §1
Aspergillus flavus = assay: Antifungal activity against Aspergillus flavus after 24 hrs by two-fold serial dilution assay; assay type: functional; method in brief: as §1
Candida albicans = assay: Antifungal activity against Candida albicans ATCC 76615 after 24 hrs by two-fold serial dilution assay; assay type: functional; method in brief: as §1
[5] = Staphylococcus aureus, N315, 24 h, read-out: MIC
[6] = Bacillus subtilis, 24 h, read-out: MIC
[7] = Micrococcus luteus, NCTC 2665, 24 h, read-out: MIC
[8] = Staphylococcus aureus, ATCC 25923, 24 h, read-out: MIC
[9] = Escherichia coli, JM109, 24 h, read-out: MIC
[10] = Escherichia coli, DH52, 24 h, read-out: MIC
[11] = Shigella dysenteriae, 24 h, read-out: MIC
[12] = Pseudomonas aeruginosa, 24 h, read-out: MIC
[13] = Salmonella enterica, 24 h, read-out: MIC
[14] = Proteus vulgaris, ATCC 13315, 24 h, read-out: MIC
[15] = Pichia norvegensis, 24 h, read-out: MIC
[16] = Williopsis jadinii, 24 h, read-out: MIC
[17] = Saccharomyces cerevisiae, 24 h, read-out: MIC
[18] = Aspergillus flavus, 24 h, read-out: MIC
[19] = Candida albicans, ATCC 76615, 24 h, read-out: MIC

SMILES | MIC (Bacillus subtilis) | MIC (Micrococcus luteus) | MIC (Staphylococcus aureus [2]) | MIC (Escherichia coli [3]) | MIC (Aspergillus flavus) | MIC (Staphylococcus aureus [1]; [5]) | MIC (Bacillus subtilis; [6]) | MIC (Micrococcus luteus; [7]) | MIC (Staphylococcus aureus [2]; [8]) | MIC (Escherichia coli [3]; [9]) | MIC (Escherichia coli [4]; [10]) | MIC (Shigella dysenteriae; [11]) | MIC (Pseudomonas aeruginosa; [12]) | MIC (Salmonella typhi; [13]) | MIC (Proteus vulgaris; [14]) | MIC (Pichia norvegensis; [15]) | MIC (Cyberlindnera jadinii; [16]) | MIC (Saccharomyces cerevisiae; [17]) | MIC (Aspergillus flavus; [18]) | MIC (Candida albicans; [19]) | further results
COc1cc(-c2nc3ccccc3n2Cc2ccc(Cl)cc2)c2c(c1O)CN1CCc3cc4c(cc3C1C2)OCO4 (stereo not given) | 11.8 µM (≈ 6.68 µg/mL) | 28.3 µM (≈ 16 µg/mL) | 9.4 µM (≈ 5.32 µg/mL) | 37.7 µM (≈ 21.3 µg/mL) | 14.1 µM (≈ 7.98 µg/mL) | – | – | – | – | – | – | – | – | – | – | – | – | – | – | – | MIC (Staphylococcus aureus [1]): 18.9 µM (≈ 10.7 µg/mL); MIC (Escherichia coli [4]): 56.5 µM (≈ 32 µg/mL); MIC (Shigella dysenteriae): 18.9 µM (≈ 10.7 µg/mL); MIC (Pseudomonas aeruginosa): 23.6 µM (≈ 13.4 µg/mL); MIC (Salmonella typhi): 9.4 µM (≈ 5.32 µg/mL); MIC (Proteus vulgaris): 11.8 µM (≈ 6.68 µg/mL); MIC (Pichia norvegensis): 14.1 µM (≈ 7.98 µg/mL); MIC (Cyberlindnera jadinii): 11.8 µM (≈ 6.68 µg/mL); MIC (Saccharomyces cerevisiae): 14.1 µM (≈ 7.98 µg/mL); MIC (Candida albicans): 23.6 µM (≈ 13.4 µg/mL)
COc1cc(-c2nc3cc(Cl)ccc3[nH]2)c2c(c1O)CN1CCc3cc4c(cc3C1C2)OCO4 (stereo not given) | – | – | – | – | – | 1080 µM (≈ 512 µg/mL) | 717 µM (≈ 341 µg/mL) | 896 µM (≈ 427 µg/mL) | 1080 µM (≈ 512 µg/mL) | 896 µM (≈ 427 µg/mL) | 896 µM (≈ 427 µg/mL) | 1080 µM (≈ 512 µg/mL) | 359 µM (≈ 171 µg/mL) | 448 µM (≈ 213 µg/mL) | 896 µM (≈ 427 µg/mL) | 896 µM (≈ 427 µg/mL) | 717 µM (≈ 341 µg/mL) | 896 µM (≈ 427 µg/mL) | 1080 µM (≈ 512 µg/mL) | 896 µM (≈ 427 µg/mL) | –
COc1cc(-c2nc3ccccc3n2Cc2ccc(Cl)cc2)c2c(c1O)CN1CCc3cc4c(cc3C1C2)OCO4.Cl (stereo not given) | 134 µM | 535.9 µM | 267.9 µM | 535.9 µM | 669.8 µM | – | – | – | – | – | – | – | – | – | – | – | – | – | – | – | MIC (Escherichia coli [4]): 669.8 µM; MIC (Pseudomonas aeruginosa): 535.9 µM; MIC (Salmonella typhi): 201 µM; MIC (Proteus vulgaris): 535.9 µM; MIC (Pichia norvegensis): 267.9 µM; MIC (Cyberlindnera jadinii): 535.9 µM; MIC (Saccharomyces cerevisiae): 803.8 µM; MIC (Candida albicans): 401.9 µM
CCn1cc(C(=O)O)c(=O)c2cc(F)c(N3CCNCC3)cc21 [NORFLOXACIN] | – | – | – | – | – | 25.1 µM (≈ 8.02 µg/mL) | 3.1 µM (≈ 0.99 µg/mL) | 4.2 µM (≈ 1.34 µg/mL) | 1.1 µM (≈ 0.351 µg/mL) | 50.1 µM (≈ 16 µg/mL) | 50.1 µM (≈ 16 µg/mL) | 5.3 µM (≈ 1.69 µg/mL) | 41.8 µM (≈ 13.3 µg/mL) | 10.4 µM (≈ 3.32 µg/mL) | 12.5 µM (≈ 3.99 µg/mL) | – | – | – | – | – | –
COc1cc(-c2nc3ccccc3n2Cc2cccc(F)c2)c2c(c1O)CN1CCc3cc4c(cc3C1C2)OCO4 (stereo not given) | 19.4 µM (≈ 10.7 µg/mL) | 19.4 µM (≈ 10.7 µg/mL) | – | 29.1 µM (≈ 16 µg/mL) | 24.3 µM (≈ 13.4 µg/mL) | – | – | – | 48.5 µM (≈ 26.7 µg/mL) | – | – | 116 µM (≈ 64 µg/mL) | – | – | – | 48.5 µM (≈ 26.7 µg/mL) | – | 24.3 µM (≈ 13.4 µg/mL) | – | 48.5 µM (≈ 26.7 µg/mL) | MIC (Staphylococcus aureus [1]): 12.2 µM (≈ 6.71 µg/mL); MIC (Escherichia coli [4]): 38.8 µM (≈ 21.3 µg/mL); MIC (Pseudomonas aeruginosa): 48.5 µM (≈ 26.7 µg/mL); MIC (Proteus vulgaris): 38.8 µM (≈ 21.3 µg/mL); MIC (Cyberlindnera jadinii): 48.5 µM (≈ 26.7 µg/mL)
OC(Cn1cncn1)(Cn1cncn1)c1ccc(F)cc1F [FLUCONAZOLE] | – | – | – | – | – | – | – | – | – | – | – | – | – | – | – | 26.1 µM (≈ 7.99 µg/mL) | 10.9 µM (≈ 3.34 µg/mL) | 52.2 µM (≈ 16 µg/mL) | 836 µM (≈ 256 µg/mL) | – | –
COc1cc(-c2nc3ccccc3[nH]2)c2c(c1O)CN1CCc3cc4c(cc3C1C2)OCO4 (stereo not given) | – | – | – | – | – | 121 µM (≈ 53.3 µg/mL) | 48.3 µM (≈ 21.3 µg/mL) | 242 µM (≈ 107 µg/mL) | 580 µM (≈ 256 µg/mL) | 60.4 µM (≈ 26.7 µg/mL) | 96.7 µM (≈ 42.7 µg/mL) | 96.7 µM (≈ 42.7 µg/mL) | 145 µM (≈ 64 µg/mL) | 48.3 µM (≈ 21.3 µg/mL) | 242 µM (≈ 107 µg/mL) | 60.4 µM (≈ 26.7 µg/mL) | 242 µM (≈ 107 µg/mL) | 48.3 µM (≈ 21.3 µg/mL) | 72.5 µM (≈ 32 µg/mL) | 483 µM (≈ 213 µg/mL) | –
COc1cc(-c2nc3ccccc3n2Cc2ccccc2Cl)c2c(c1O)CN1CCc3cc4c(cc3C1C2)OCO4 (stereo not given) | – | – | – | – | – | 23.6 µM (≈ 13.4 µg/mL) | 188 µM (≈ 107 µg/mL) | 23.6 µM (≈ 13.4 µg/mL) | 9.4 µM (≈ 5.32 µg/mL) | 4.7 µM (≈ 2.66 µg/mL) | 23.6 µM (≈ 13.4 µg/mL) | 28.3 µM (≈ 16 µg/mL) | 23.6 µM (≈ 13.4 µg/mL) | 37.7 µM (≈ 21.3 µg/mL) | 47.1 µM (≈ 26.7 µg/mL) | 47.1 µM (≈ 26.7 µg/mL) | 18.9 µM (≈ 10.7 µg/mL) | 23.6 µM (≈ 13.4 µg/mL) | 11.8 µM (≈ 6.68 µg/mL) | 56.5 µM (≈ 32 µg/mL) | –
COc1cc(-c2nc3ccccc3n2Cc2ccccc2F)c2c(c1O)CN1CCc3cc4c(cc3C1C2)OCO4 (stereo not given) | – | – | 58.2 µM (≈ 32 µg/mL) | – | 24.3 µM (≈ 13.4 µg/mL) | 24.3 µM (≈ 13.4 µg/mL) | 48.5 µM (≈ 26.7 µg/mL) | 29.1 µM (≈ 16 µg/mL) | – | 29.1 µM (≈ 16 µg/mL) | 38.8 µM (≈ 21.3 µg/mL) | 48.5 µM (≈ 26.7 µg/mL) | 58.2 µM (≈ 32 µg/mL) | – | 38.8 µM (≈ 21.3 µg/mL) | 19.4 µM (≈ 10.7 µg/mL) | 9.7 µM (≈ 5.33 µg/mL) | 58.2 µM (≈ 32 µg/mL) | – | 24.3 µM (≈ 13.4 µg/mL) | –
